Experimental data reported in ChEMBL document CHEMBL1772961, “Discovery of dual target inhibitors against cyclooxygenases and leukotriene A4 hydrolyase” (J Med Chem, 2011).

Experiments:
[1] = molecular target: T1, Prostaglandin G/H synthase 2 (Homo sapiens, UniProt P35354); experiment: Inhibition of COX2 in human whole blood assessed as inhibition of LPS-induced PGE2 production after 24 hrs by ELISA
T1 sequence (P35354 whole entry): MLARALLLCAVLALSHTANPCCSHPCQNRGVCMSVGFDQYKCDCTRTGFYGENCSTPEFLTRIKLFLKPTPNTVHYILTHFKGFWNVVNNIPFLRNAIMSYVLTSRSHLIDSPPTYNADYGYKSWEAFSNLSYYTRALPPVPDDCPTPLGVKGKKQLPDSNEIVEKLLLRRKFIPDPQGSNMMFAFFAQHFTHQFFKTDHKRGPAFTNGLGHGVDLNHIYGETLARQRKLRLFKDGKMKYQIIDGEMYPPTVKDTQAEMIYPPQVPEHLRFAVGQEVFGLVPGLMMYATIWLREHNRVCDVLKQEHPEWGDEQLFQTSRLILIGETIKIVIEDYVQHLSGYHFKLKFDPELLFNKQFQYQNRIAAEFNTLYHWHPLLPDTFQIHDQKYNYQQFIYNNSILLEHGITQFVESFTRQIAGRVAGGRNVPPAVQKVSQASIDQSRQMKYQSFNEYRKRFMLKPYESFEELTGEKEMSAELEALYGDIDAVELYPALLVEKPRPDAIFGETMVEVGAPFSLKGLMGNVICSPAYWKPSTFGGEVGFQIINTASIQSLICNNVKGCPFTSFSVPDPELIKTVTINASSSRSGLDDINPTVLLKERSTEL

[2] = molecular target: Prostaglandin G/H synthase 1 (Homo sapiens, UniProt P23219); experiment: Inhibition of purified COX1 assessed as formation of oxidized TMPD during reduction og PGG2 to PGH2 preincubated for 15 mins by chromogenic assay
Sequence of Prostaglandin G/H synthase 1 (P23219 whole entry): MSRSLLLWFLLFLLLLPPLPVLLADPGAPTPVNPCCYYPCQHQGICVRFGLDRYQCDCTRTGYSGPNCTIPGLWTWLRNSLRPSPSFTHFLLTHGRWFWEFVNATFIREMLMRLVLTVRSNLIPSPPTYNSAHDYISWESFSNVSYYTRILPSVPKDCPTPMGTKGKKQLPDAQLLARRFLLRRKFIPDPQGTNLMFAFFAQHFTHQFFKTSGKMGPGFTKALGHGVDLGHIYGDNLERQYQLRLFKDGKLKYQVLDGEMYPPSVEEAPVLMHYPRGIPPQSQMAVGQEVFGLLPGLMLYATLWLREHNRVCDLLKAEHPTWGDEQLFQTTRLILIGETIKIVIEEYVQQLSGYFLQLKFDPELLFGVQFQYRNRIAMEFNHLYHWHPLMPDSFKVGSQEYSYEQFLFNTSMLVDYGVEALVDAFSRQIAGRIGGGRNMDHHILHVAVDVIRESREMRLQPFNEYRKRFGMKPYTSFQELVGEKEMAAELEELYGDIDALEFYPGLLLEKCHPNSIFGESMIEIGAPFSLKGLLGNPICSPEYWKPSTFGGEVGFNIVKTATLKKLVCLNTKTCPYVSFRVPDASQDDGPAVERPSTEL
Outline: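 Purified COX-1, approx 20 units, in 100 mM Tris pH 8 with 2 mM genapol X-100 and 1 μM hematin. Compounds in DMSO (5% final) preincubated 15 min at 25 °C. TMPD then added, reaction started with arachidonic acid. Initial rate of TMPD oxidation read at 610 nm over first 36 s. Nonenzymatic oxidation without enzyme subtracted before computing percent inhibition.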

[3] = molecular target: T2, Leukotriene A-4 hydrolase (Homo sapiens, UniProt P09960); experiment: Inhibition of LTA4 hydrolase in human whole blood assessed as inhibition of calcium ionophore A23187-induced LTB4 production after 0.5 hrs by ELISA
T2 sequence (P09960 whole entry): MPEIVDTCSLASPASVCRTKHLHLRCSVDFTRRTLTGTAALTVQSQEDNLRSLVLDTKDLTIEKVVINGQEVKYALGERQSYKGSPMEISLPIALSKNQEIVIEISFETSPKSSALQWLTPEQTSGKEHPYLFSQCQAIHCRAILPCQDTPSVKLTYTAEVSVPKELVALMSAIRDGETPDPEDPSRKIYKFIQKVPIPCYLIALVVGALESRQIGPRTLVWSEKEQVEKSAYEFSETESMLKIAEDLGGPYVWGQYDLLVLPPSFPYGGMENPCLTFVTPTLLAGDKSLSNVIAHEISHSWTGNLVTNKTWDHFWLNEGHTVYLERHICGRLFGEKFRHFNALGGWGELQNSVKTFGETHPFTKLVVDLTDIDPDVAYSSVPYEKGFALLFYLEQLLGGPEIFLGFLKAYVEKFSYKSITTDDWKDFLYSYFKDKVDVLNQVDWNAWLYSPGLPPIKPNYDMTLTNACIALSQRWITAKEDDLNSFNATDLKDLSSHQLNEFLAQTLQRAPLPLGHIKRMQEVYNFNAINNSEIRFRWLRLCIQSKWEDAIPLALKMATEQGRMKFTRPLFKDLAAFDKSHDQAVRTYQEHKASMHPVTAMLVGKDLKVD

[4] = molecular target: T1, Prostaglandin G/H synthase 2; experiment: Inhibition of purified COX2 assessed as formation of oxidized TMPD during reduction og PGG2 to PGH2 preincubated for 15 mins by chromogenic assay
[5] = molecular target: T2, Leukotriene A-4 hydrolase; experiment: Inhibition of human LTA4 hydrolase activity assessed as LTB4 production after 15 mins by ELISA

c1ccc(Oc2ccc(OCCN3CCCC3)cc2)cc1
IC50 [1]: > 100 µM
IC50 [2]: > 100 µM
IC50 [3]: 0.78 µM
IC50 [4]: > 100 µM

O=[N+]([O-])c1ccccc1Oc1ccc(OCCN2CCCC2)cc1
IC50 [1]: 8.4 µM
IC50 [2]: 61 µM
IC50 [3]: 6.9 µM
IC50 [5]: 0.68 µM
IC50 [4]: 7.7 µM

O=[N+]([O-])c1cccc(Oc2ccc(OCCN3CCCC3)cc2)c1
IC50 [1]: 13 µM
IC50 [2]: > 100 µM
IC50 [3]: 1.4 µM
IC50 [5]: 0.47 µM
IC50 [4]: > 100 µM

O=[N+]([O-])c1ccc(Oc2ccc(OCCN3CCCC3)cc2)cc1
IC50 [1]: > 100 µM
IC50 [2]: 20.4 µM
IC50 [3]: 0.69 µM
IC50 [5]: 0.37 µM
IC50 [4]: 35.3 µM

O=[N+]([O-])c1ccc(Oc2ccc(OCCN3CCCC3)cc2)c([N+](=O)[O-])c1
IC50 [1]: > 100 µM
IC50 [2]: > 100 µM
IC50 [3]: > 100 µM
IC50 [5]: > 100 µM
IC50 [4]: > 100 µM

c1ccc(Oc2ccc(OCCN3CCCC3)cc2)nc1
IC50 [1]: > 100 µM
IC50 [2]: > 100 µM
IC50 [3]: 0.18 µM
IC50 [5]: 0.77 µM
IC50 [4]: 34.4 µM

c1cc(Oc2ccc(OCCN3CCCC3)cc2)ccn1
IC50 [1]: > 100 µM
IC50 [2]: > 100 µM
IC50 [3]: 0.67 µM
IC50 [5]: 0.58 µM
IC50 [4]: > 100 µM

CS(=O)(=O)c1ccccc1Oc1ccc(OCCN2CCCC2)cc1
IC50 [1]: > 100 µM
IC50 [2]: > 100 µM
IC50 [3]: > 100 µM
IC50 [5]: > 100 µM
IC50 [4]: > 100 µM

CS(=O)(=O)c1cccc(Oc2ccc(OCCN3CCCC3)cc2)c1
IC50 [1]: > 100 µM
IC50 [2]: > 100 µM
IC50 [3]: > 100 µM
IC50 [5]: > 100 µM
IC50 [4]: > 100 µM

CS(=O)(=O)c1ccc(Oc2ccc(OCCN3CCCC3)cc2)cc1
IC50 [1]: > 100 µM
IC50 [2]: > 100 µM
IC50 [3]: > 100 µM
IC50 [5]: > 100 µM
IC50 [4]: > 100 µM

CS(=O)(=O)c1ccc(Oc2ccc(OCCN3CCCC3)cc2)c([N+](=O)[O-])c1
IC50 [1]: > 100 µM
IC50 [2]: > 100 µM
IC50 [3]: > 100 µM
IC50 [5]: > 100 µM
IC50 [4]: > 100 µM

c1cnc(Oc2ccc(OCCN3CCCC3)cc2)cn1
IC50 [1]: > 100 µM
IC50 [2]: > 100 µM
IC50 [3]: > 100 µM
IC50 [5]: 4.3 µM
IC50 [4]: 61.6 µM

O=[N+]([O-])c1cccnc1Oc1ccc(OCCN2CCCC2)cc1
IC50 [1]: > 100 µM
IC50 [2]: > 100 µM
IC50 [3]: 34 µM
IC50 [5]: 2.5 µM
IC50 [4]: > 100 µM

FC(F)(F)c1ccccc1Oc1ccc(OCCN2CCCC2)cc1
IC50 [1]: 5 µM
IC50 [2]: > 100 µM
IC50 [3]: 0.73 µM
IC50 [5]: 0.22 µM
IC50 [4]: 41.4 µM

FC(F)(F)c1cccc(Oc2ccc(OCCN3CCCC3)cc2)c1
IC50 [1]: > 100 µM
IC50 [2]: > 100 µM
IC50 [3]: > 100 µM
IC50 [5]: 0.54 µM
IC50 [4]: > 100 µM

FC(F)(F)c1ccc(Oc2ccc(OCCN3CCCC3)cc2)cc1
IC50 [1]: > 100 µM
IC50 [2]: > 100 µM
IC50 [3]: 2 µM
IC50 [5]: 0.39 µM
IC50 [4]: > 100 µM

Fc1ccc(Oc2ccc(OCCN3CCCC3)cc2)cc1
IC50 [1]: > 100 µM
IC50 [2]: > 100 µM
IC50 [3]: 0.99 µM
IC50 [5]: 0.08 µM
IC50 [4]: > 100 µM

Clc1ccc(Oc2ccc(OCCN3CCCC3)cc2)cc1
IC50 [1]: 22 µM
IC50 [2]: > 100 µM
IC50 [3]: 0.73 µM
IC50 [5]: 0.04 µM
IC50 [4]: > 100 µM

Brc1ccc(Oc2ccc(OCCN3CCCC3)cc2)cc1
IC50 [1]: 5.1 µM
IC50 [2]: > 100 µM
IC50 [3]: 0.29 µM
IC50 [5]: 0.11 µM
IC50 [4]: > 100 µM

Nc1ccccc1Oc1ccc(OCCN2CCCC2)cc1
IC50 [1]: > 100 µM
IC50 [2]: > 100 µM
IC50 [3]: 0.11 µM
IC50 [5]: 0.63 µM
IC50 [4]: > 100 µM

Nc1cccc(Oc2ccc(OCCN3CCCC3)cc2)c1
IC50 [1]: > 100 µM
IC50 [2]: > 100 µM
IC50 [3]: 0.97 µM
IC50 [5]: 0.69 µM
IC50 [4]: > 100 µM

Nc1ccc(Oc2ccc(OCCN3CCCC3)cc2)cc1
IC50 [1]: > 100 µM
IC50 [2]: 1.9 µM
IC50 [3]: 0.029 µM
IC50 [5]: 0.32 µM
IC50 [4]: 36.3 µM

CS(=O)(=O)N(c1ccccc1Oc1ccc(OCCN2CCCC2)cc1)S(C)(=O)=O
IC50 [1]: > 100 µM
IC50 [2]: > 100 µM
IC50 [3]: > 100 µM
IC50 [5]: > 100 µM
IC50 [4]: > 100 µM

CS(=O)(=O)N(c1cccc(Oc2ccc(OCCN3CCCC3)cc2)c1)S(C)(=O)=O
IC50 [1]: > 100 µM
IC50 [2]: > 100 µM
IC50 [3]: > 100 µM
IC50 [5]: > 100 µM
IC50 [4]: > 100 µM

CS(=O)(=O)Nc1ccc(Oc2ccc(OCCN3CCCC3)cc2)cc1
IC50 [1]: > 100 µM
IC50 [2]: > 100 µM
IC50 [3]: 2.1 µM
IC50 [5]: 3.4 µM
IC50 [4]: > 100 µM

CN(c1ccccc1Oc1ccc(OCCN2CCCC2)cc1)S(C)(=O)=O
IC50 [1]: > 100 µM
IC50 [2]: > 100 µM
IC50 [3]: > 100 µM
IC50 [5]: > 100 µM
IC50 [4]: 92 µM

CS(=O)(=O)Nc1ccc([N+](=O)[O-])cc1Oc1ccccc1 [NIMESULIDE]
IC50 [3]: > 100 µM
IC50 [5]: > 100 µM
